Laboratory results reported in ChEMBL document CHEMBL1212864, “Synthesis of novel 3,5-diaryl pyrazole derivatives using combinatorial chemistry as inhibitors of tyrosinase as well as potent anticancer, anti-inflammatory agents” (Bioorg Med Chem, 2010).

Assays:
[1] = tested on: MCF7; test: Anticancer activity against human MCF7 cells at 10 uM after 24 hrs; assay type: functional
[2] = tested on: PC-3; test: Anticancer activity against human PC3 cells at 10 uM after 24 hrs; assay type: functional
[3] = tested on: HL-60; test: Anticancer activity against human HL60 cells at 10 uM after 24 hrs; assay type: functional
[4] = tested on: NCI-H460; test: Anticancer activity against human H460 cells at 10 uM after 24 hrs; assay type: functional
[5] = tested on: HCT-116; test: Anticancer activity against human HCT116 cells at 10 uM after 24 hrs; assay type: functional
[6] = tested on: THP-1; test: Antiinflammatory activity against human THP1 cells assessed as inhibition of LPS-induced TNFalpha release at 10 uM after 24 hrs; assay type: functional; details: THP-1, 24 h
Outline: (§1)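 Human THP-1 cells were grown in RPMI 1640 with 10% FBS, penicillin and streptomycin, then differentiated with PMA. Test agents in 0.5% DMSO were preincubated with cells for 30 min at 37 °C before E. coli 0127:B8 LPS was added. Cytokine release was measured by the manufacturer's (BD Biosciences) method and expressed as percent inhibition versus control; IC50 values came from nonlinear regression.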

[7] = tested on: THP-1; test: Antiinflammatory activity against human THP1 cells assessed as inhibition of LPS-induced IL6 release at 10 uM after 24 hrs; assay type: functional; details: THP-1, 24 h; outline: as §1
[8] = molecular target: T1, Tyrosinase (Agaricus bisporus, UniProt O42713); test: Inhibition of mashroom tyrosinase
T1 sequence (O42713 whole entry): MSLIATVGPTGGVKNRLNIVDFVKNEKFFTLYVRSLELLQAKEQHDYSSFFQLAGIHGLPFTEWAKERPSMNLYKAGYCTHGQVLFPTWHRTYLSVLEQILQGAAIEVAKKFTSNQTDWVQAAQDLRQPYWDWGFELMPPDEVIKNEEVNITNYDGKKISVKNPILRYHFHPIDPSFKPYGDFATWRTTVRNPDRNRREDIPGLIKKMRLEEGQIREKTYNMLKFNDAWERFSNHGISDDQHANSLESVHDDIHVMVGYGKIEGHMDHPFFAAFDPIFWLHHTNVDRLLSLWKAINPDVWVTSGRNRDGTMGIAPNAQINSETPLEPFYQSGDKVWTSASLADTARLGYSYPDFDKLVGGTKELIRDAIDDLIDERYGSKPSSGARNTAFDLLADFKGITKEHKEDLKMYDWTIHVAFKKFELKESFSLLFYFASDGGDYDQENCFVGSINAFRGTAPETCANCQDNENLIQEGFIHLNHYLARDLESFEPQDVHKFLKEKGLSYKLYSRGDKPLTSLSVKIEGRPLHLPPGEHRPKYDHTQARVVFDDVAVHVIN
Outline: (§2)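 Mushroom tyrosinase diphenolase activity (L-DOPA substrate) or monophenolase activity (L-tyrosine substrate) in 0.25 M phosphate buffer, pH 6.8, at 30 °C. Samples were first dissolved in DMSO. Dopachrome formation was followed spectrophotometrically at 475 nm.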

[9] = molecular target: T1, Tyrosinase; test: Inhibition of mashroom tyrosinase assessed as oxidation of L-DOPA; outline: as §2
[10] = tested on: MCF7; test: Anticancer activity against human MCF7 cells at 0.5 uM after 24 hrs; assay type: functional
[11] = tested on: PC-3; test: Anticancer activity against human PC3 cells at 0.5 uM after 24 hrs; assay type: functional
[12] = tested on: HL-60; test: Anticancer activity against human HL60 cells at 0.5 uM after 24 hrs; assay type: functional
[13] = tested on: NCI-H460; test: Anticancer activity against human H460 cells at 0.5 uM after 24 hrs; assay type: functional
[14] = tested on: HCT-116; test: Anticancer activity against human HCT116 cells at 0.5 uM after 24 hrs; assay type: functional
[15] = tested on: THP-1; test: Antiinflammatory activity against human THP1 cells assessed as inhibition of LPS-induced TNFalpha release at 1 uM after 24 hrs; assay type: functional; design: scale not given: the % may be the effect or the level left; outline: as §1
[16] = tested on: THP-1; test: Antiinflammatory activity against human THP1 cells assessed as inhibition of LPS-induced IL6 release at 1 uM after 24 hrs; assay type: functional; design: scale not given: the % may be the effect or the level left; outline: as §1
[17] = Cytotoxicity against […] at 1 uM; assay type: cell-based
Outline: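 Cytotoxicity was measured with the CCK-8 kit in PMA-differentiated THP-1 cells at the same time as the LPS-induced cytokine release assay. Test agents were given in 0.5% DMSO with a 30 min preincubation at 37 °C before LPS.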

Compound	Activity [1] [%]	Activity [2] [%]	Activity [3] [%]	Activity [4] [%]	Activity [5] [%]	inhibition at 10 µM [6] [%]	inhibition at 10 µM [7] [%]	IC50 [8] [µM]	Ki [8] [µM]	IC50 [9] [µM]	Ki [9] [µM]	Activity [10] [%]	Activity [11] [%]	Activity [12] [%]	Activity [13] [%]	Activity [14] [%]	Activity [15] [%]	Activity [16] [%]	Activity [17] [%]
COc1cc(OC)c(C2CCN(C)C2CO)c(O)c1-c1cc(-c2ccccc2Cl)[nH]n1 (centres undefined)	63	69	67	69	73	24	47	22.8	10.6	29.4	11.8	–	–	–	–	–	–	–	–
COc1cc(OC)c(C2CCN(C)C2CO)c(O)c1-c1cc(-c2ccccc2Br)[nH]n1 (centres undefined)	55	51	62	53	61	19	39	–	–	–	–	–	–	–	–	–	–	–	–
COc1cc(OC)c(C2CCN(C)C2CO)c(O)c1-c1cc(-c2ccc(Cl)cc2Cl)[nH]n1 (centres undefined)	58	63	59	61	59	18	41	–	–	–	–	–	–	–	–	–	–	–	–
COc1cc(OC)c(C2CCN(C)C2CO)c(O)c1-c1cc(-c2ccc([N+](=O)[O-])cc2Cl)[nH]n1 (centres undefined)	61	65	63	65	67	21	42	17.8	9.85	21.5	14.6	–	–	–	–	–	–	–	–
COc1cc(OC)c(C2CCN(C)C2CO)c(O)c1-c1cc(-c2ccccc2F)[nH]n1 (centres undefined)	15	21	19	23	19	0	11	–	–	–	–	–	–	–	–	–	–	–	–
COc1cc(OC)c(C2CCN(C)C2CO)c(O)c1-c1cc(-c2ccccc2C)[nH]n1 (centres undefined)	11	17	14	18	16	0	13	–	–	–	–	–	–	–	–	–	–	–	–
COc1ccccc1-c1cc(-c2c(OC)cc(OC)c(C3CCN(C)C3CO)c2O)n[nH]1 (centres undefined)	13	29	17	15	21	0	10	–	–	–	–	–	–	–	–	–	–	–	–
COc1ccc(-c2cc(-c3c(OC)cc(OC)c(C4CCN(C)C4CO)c3O)n[nH]2)c(OC)c1 (centres undefined)	21	16	24	19	17	0	11	1.75	0.84	2.84	0.96	–	–	–	–	–	–	–	–
COc1cc(OC)c(C2CCN(C)C2CO)c(O)c1-c1cc(-c2cccc(Cl)c2)[nH]n1 (centres undefined)	59	67	61	55	63	11	35	–	–	–	–	–	–	–	–	–	–	–	–
COc1cc(OC)c(C2CCN(C)C2CO)c(O)c1-c1cc(-c2cccc(Br)c2)[nH]n1 (centres undefined)	65	58	52	61	59	13	43	–	–	–	–	–	–	–	–	–	–	–	–
COc1cc(OC)c(C2CCN(C)C2CO)c(O)c1-c1cc(-c2ccc(C)cc2)[nH]n1 (centres undefined)	17	11	21	13	19	0	10	–	–	–	–	–	–	–	–	–	–	–	–
COc1cc(OC)c(C2CCN(C)C2CO)c(O)c1-c1cc(-c2ccc(F)cc2)[nH]n1 (centres undefined)	19	15	26	16	21	11	28	15.5	11.2	19.6	12.6	–	–	–	–	–	–	–	–
COc1ccc(-c2cc(-c3c(OC)cc(OC)c(C4CCN(C)C4CO)c3O)n[nH]2)cc1 (centres undefined)	15	22	19	13	16	0	12	–	–	–	–	–	–	–	–	–	–	–	–
COc1cc(OC)c(C2CCN(C)C2CO)c(O)c1-c1cc(-c2ccc(Cl)cc2)[nH]n1 (centres undefined)	61	65	63	58	55	16	35	–	–	–	–	–	–	–	–	–	–	–	–
COc1cc(OC)c(C2CCN(C)C2CO)c(O)c1-c1cc(-c2ccc(Br)cc2)[nH]n1 (centres undefined)	63	59	57	61	49	17	31	–	–	–	–	–	–	–	–	–	–	–	–
CN1CC[C@H](c2c(O)cc(O)c3c(=O)cc(-c4ccccc4Cl)oc23)[C@H](O)C1 [ALVOCIDIB]	–	–	–	–	–	–	–	–	–	–	–	74	77	72	78	87	–	–	–
C[C@@H]1C[C@H]2[C@@H]3CCC4=CC(=O)C=C[C@]4(C)[C@@]3(F)[C@@H](O)C[C@]2(C)[C@@]1(O)C(=O)CO [DEXAMETHASONE]	–	–	–	–	–	–	–	–	–	–	–	–	–	–	–	–	71	85	0
